Measured values reported in ChEMBL document CHEMBL4422635, “Structure-Based Discovery of a Subtype-Selective Inhibitor Targeting a Transient Receptor Potential Vanilloid Channel” (J Med Chem, 2019).
The source made the active and inactive calls. The calls are words filed in the database; no cut-off is given here.

Biological target: T1, Transient receptor potential cation channel subfamily V member 2 (Homo sapiens) (UniProt Q9Y5S1)
T1 sequence (whole entry): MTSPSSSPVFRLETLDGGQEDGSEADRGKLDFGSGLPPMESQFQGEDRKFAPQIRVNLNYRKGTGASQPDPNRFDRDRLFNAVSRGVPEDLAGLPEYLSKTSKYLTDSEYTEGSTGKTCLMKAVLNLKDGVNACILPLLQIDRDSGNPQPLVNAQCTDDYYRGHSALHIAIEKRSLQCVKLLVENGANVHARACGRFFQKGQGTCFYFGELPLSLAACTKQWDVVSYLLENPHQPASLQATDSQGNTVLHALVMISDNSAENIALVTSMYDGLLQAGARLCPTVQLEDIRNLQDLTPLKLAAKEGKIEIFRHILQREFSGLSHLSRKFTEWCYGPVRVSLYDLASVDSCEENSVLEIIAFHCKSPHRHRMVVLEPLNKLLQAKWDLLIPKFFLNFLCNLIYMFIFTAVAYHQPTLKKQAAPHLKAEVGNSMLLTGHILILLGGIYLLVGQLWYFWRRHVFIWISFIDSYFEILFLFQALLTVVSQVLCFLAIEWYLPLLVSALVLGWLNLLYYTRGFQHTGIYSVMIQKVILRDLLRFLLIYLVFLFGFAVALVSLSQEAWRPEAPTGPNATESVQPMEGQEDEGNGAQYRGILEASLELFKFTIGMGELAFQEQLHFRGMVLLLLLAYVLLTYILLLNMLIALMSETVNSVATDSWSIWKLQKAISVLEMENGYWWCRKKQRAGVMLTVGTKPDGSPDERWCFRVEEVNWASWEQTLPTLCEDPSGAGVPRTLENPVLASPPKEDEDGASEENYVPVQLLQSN
Assay: Antagonist activity at TRPV2 in human PC3M cells assessed as inhibition of LPA-induced intracellular calcium levels at 100 uM Fluo-4 AM-based fluorescence assay
Type: cell-based
In short: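 PC-3M cells cultured 24 h, loaded with 2 μM Fluo-4 AM in HBSS for 45 min at 37 °C, then compound added. Cytoplasmic Ca2+ rise read as relative fluorescence at ex 485 / em 525 nm.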

inhibition: Active
Structure (SMILES): CCCN(C)c1cc(C(F)(F)F)nc(SCCC(=O)NCc2ccco2)n1
